# High-throughput results: PubChem BioAssay, The Scripps Research Institute Molecular Screening Center
# A selection: hits, their analogues and other compounds. The true share with any hit is near 1.7%.
# core dimer inh – blocks dimerization of HCV core protein | inhibition, % at 5 µM | 300,000 tested, 0.33% active | TR-FRET GST/Flag-core106 dimerization, 1536-well;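 active means inhibition above the mean of all tested compounds plus 3 SD, set per screening campaign, cut at about 45% in these data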
#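 Assay system – GST-tagged and Flag-tagged HCV core protein residues 1-106 · Quantity – core106 proteins, GST 13.5 nM and Flag 17 nM · Benchmarks – unlabelled core106 and no-GST-core106 wells · Read-out basis – percent inhibition of core106 dimerization signal · Detection – time-resolved FRET, ex 340 nm, em 617 and 671 nm · Schedule – 4 h at 22.5 °C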
# ZTA DNA inh – blocks Epstein-Barr virus ZTA, an EBNA-1 counter-screen; P03206; ZTA-DNA binding, fluorescence polarization; inhibition, % at 11 µM; 320,000 tested, 0.15% active; in the data active means inhibition above about 33%
# PP5 primary – inhibitors of human protein phosphatase 5 (PP5); purified PP5c, OMFP substrate fluorescence; 320,000 tested, 0.18% active; P53041; inhibition, % at 6.7 µM;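 active means inhibition above the campaign's mean inhibition across all tested compounds plus 3 SD, cut at about 9.5% in these data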;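 further: 0% = DMSO only and 100% = 100 µM cantharidin control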
# PP1 inh – counter-screen for PP5 inhibitors: inhibitors of human PP1-alpha | inhibition, % at 6.7 µM | 320,000 tested, 0.9% active | purified PP1alpha, OMFP fluorescence | AID 2235;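 active means inhibition above the mean inhibition of all tested compounds plus 3 SD, computed separately for each screening campaign, cut at about 15% in these data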
# Target sequence (P62136 whole entry, looked up): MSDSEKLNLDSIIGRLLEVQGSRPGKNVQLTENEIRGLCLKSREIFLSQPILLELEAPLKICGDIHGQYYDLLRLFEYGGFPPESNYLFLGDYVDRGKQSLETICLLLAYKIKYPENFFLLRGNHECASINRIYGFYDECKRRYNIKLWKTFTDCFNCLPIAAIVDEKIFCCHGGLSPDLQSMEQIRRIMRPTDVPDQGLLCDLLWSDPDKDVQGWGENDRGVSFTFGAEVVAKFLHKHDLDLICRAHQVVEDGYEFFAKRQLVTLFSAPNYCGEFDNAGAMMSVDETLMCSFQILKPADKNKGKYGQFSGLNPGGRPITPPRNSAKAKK
# EBNA-1 inhibitor – blocks EBNA-1 binding to DNA; EBNA-1 DNA binding, fluorescence polarization; inhibition, % at 14.8 µM; 300,000 tested, 0.34% active; AID 1950; in the data active means inhibition above about 28%
# EBNA-1 confirm – EBNA-1 (EBV) inhibition, confirmation | shares compounds with EBNA-1 inhibitor | Recombinant EBNA-1 DBD, Cy5-DNA fluorescence polarization | inhibition, % at 14.8 µM | 830 tested, 35% active | AID 2292;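 active means mean inhibition across replicates above a set limit taken from the earlier primary screen, cut at about 28% in these data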;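 further: plate controls were EBNA-1 protein with DMSO for no effect and wells lacking EBNA-1 for full effect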
# ZTA DNA inh trip – counter-screen for EBNA-1 inhibitors: Epstein-Barr virus ZTA inhibitors, triplicate; shares compounds with EBNA-1 inhibitor; Zta-ZRE DNA binding, Cy5 fluorescence polarization; inhibition, % at 11.1 µM; 830 tested, under 10 active;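 active means mean inhibition over triplicates above a set limit taken from the primary EBNA-1 screen, cut at about 37% in these data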;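 further: purified full length Zta protein with Cy5 labeled ZRE DNA probe; 0% = Zta with DMSO and 100% = wells lacking Zta protein; inhibitors lower polarization by freeing the labeled DNA probe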
# Numbers without * were called inactive; nt = not tested or not shown.
SMILES,core dimer inh,ZTA DNA inh,PP5 primary,PP1 inh,EBNA-1 inhibitor,EBNA-1 confirm,ZTA DNA inh trip
Cc1sc2ncnc(SCC(=O)NNC(=O)COc3cccc4ccccc34)c2c1C,4,17,0,-3,119*,98*,-11
O=C1N[C@@H](Cc2cn(S(=O)(=O)c3ccc([N+](=O)[O-])cc3)c3ccccc23)C(=O)N[C@H]1Cc1ccccc1,1,-5,5,5,8,nt,nt
O=C(c1ccccc1F)N1CCN(S(=O)(=O)c2ccc(S(=O)(=O)N3CCCCCC3)cc2)CC1,4,3,0,-4,31*,33*,-6
Cn1cccc1/C=C(/C#N)c1ccc(F)cc1,-3,17,1,-4,-8,nt,nt
O=C(O)c1ccc(COc2ccccc2/C=C2\NC(=O)N(Cc3ccc(F)cc3)C2=O)cc1,4,13,3,3,0,nt,nt
Cc1sc(N2CCN(S(=O)(=O)c3ccc4c(c3)NC(=O)CO4)CC2)nc1-c1ccccc1,23,10,0,-4,-6,nt,nt
Cc1ccc2[nH]c(=O)c(CN(Cc3cccs3)C(=S)NCC3CCCO3)cc2c1 (stereo not given),1,9,4,3,44*,17,-5
N#C/C(=C\c1ccc(-c2ccc([N+](=O)[O-])cc2)o1)C(=O)Nc1nc(-c2cccs2)cs1,44,-1,1,1,13,nt,nt
O=C(COC(=O)Cc1c(Cl)cccc1Cl)Nc1ccc(OC(F)(F)F)cc1,8,10,6,4,5,nt,nt
Cc1cc(NCCCn2ccnc2)n2ncc(-c3ccc(Cl)cc3)c2n1,-7,22,2,12,-2,nt,nt
COc1ccccc1Nc1ncc(C(=O)Nc2ccc(OC)c(OC)c2)c2ccccc12,4,1,0,2,80*,55*,4
CCOC(=O)c1sc(NC(=O)C2CC2)cc1C,-19,-11,3,-3,-9,nt,nt
CCOc1ccccc1N1CCN(C(=O)C2=CC=CN3CCS(=O)(=O)N=C23)CC1,nt,-5,1,-3,nt,nt,nt
CCN(C(=O)Cn1cnc2c1c(=O)n(C)c(=O)n2C)C1CCS(=O)(=O)C1 (stereo not given),nt,-3,-2,-4,nt,nt,nt
COC(=O)C1=C(CSc2nc3ccccc3s2)NC(=O)NC1c1ccc(F)cc1 (stereo not given),9,-3,0,5,42*,16,2
O=C(CSc1ncccc1-c1nc2ccccc2[nH]1)N1CCc2ccccc21,0,-7,5,10,32*,9,4
CCOc1ccc2nc(SC3CC(=O)N(c4ccccc4)C3=O)sc2c1 (stereo not given),10,2,2,-1,33*,1,-1
O=C(NCCCCCCNC(=O)c1ccc(Br)s1)c1ccc(Br)s1,0,10,1,0,53*,26,7
COc1cccc2cc(C(=O)C3=C(O)C(=O)N(CCN4CCOCC4)C3c3ccc(Cl)cc3)oc12 (stereo not given),8,8,2,8,0,nt,nt
CC/C(=N\N=C(/CC)c1ccccc1N)c1ccccc1N,2,9,0,-3,-5,nt,nt
Cc1cc(C)n(/N=C/c2c[nH]c3ccccc23)c(=O)c1C#N,0,-1,0,-6,28*,14,-7
COC(=O)CCC(=O)OC1(C)C(=O)C=C2C=C(C3CC3)N(Cc3ccco3)C=C2C1=O (stereo not given),-5,4,4,-3,8,nt,nt
CCOC(=O)C1(C)NC(c2cccs2)C2C(=O)N(c3ccc(C)cc3)C(=O)C21 (stereo not given),3,-15,-2,-4,-15,nt,nt
O=C(Nc1ccc(F)cc1)N(Cc1ccco1)Cc1cc2cc3c(cc2[nH]c1=O)OCO3,12,0,1,0,28*,12,5
COc1ccc(/C=N/Nc2ncnc3c2[nH]c2ccccc23)c(OC)c1OC,4,-2,0,3,-7,nt,nt
N#C/C(=C\c1c[nH]c2ccccc12)C(=O)NCC1CCCO1 (stereo not given),-2,-18,3,-3,-10,nt,nt
O=C(NCCc1ccc(F)cc1)c1ccc2c(=O)n3c(nc2c1)CCC3,-2,-12,3,-2,45*,-4,-5
COc1ccc(Cc2c(Cl)ncnc2Cl)cc1,-1,12,0,0,33*,-9,-11
